Measured values: ChEMBL document CHEMBL5150048, “Synthesis and Evaluation of Polymyxins Bearing Reductively Labile Disulfide-Linked Lipids” (J Med Chem, 2022)
Starred links: 1 amine or outer side, 2 acyl side, 3 side chain; linkers in the order of their positions; H or OH if unused. Positions of bridges follow the written chain, without caps; N, C: chain ends. Non-standard residues stand in square brackets, D forms with d. Residues, ends and D or L forms follow the SMILES beside them. *: point of attachment. X2 = CC(C)CCCCC[C@@H](N[*:1])C(=O)[*:2]; S(2-cyclohexylethyl) = C1CCC(CCS*)CC1; S(3-Cl-benzyl) = Clc1cccc(CS*)c1; X3 = c1ccc(Oc2ccc(CS*)cc2)cc1; X5 = c1ccc(-c2ccc(CS*)cc2)cc1; S(3-Methylbutyl) = CC(C)CCS*; X6 = c1ccc(-c2ccc(S*)cc2)cc1; Dab = NCC[C@H](N)C(=O)O; X1 = CC(C)CCCCS*; X4 = CCCCCCS*

Assays:
Acinetobacter baumannii = assay: Antibacterial activity against Acinetobacter baumannii ATCC 19606 assessed as inhibition of bacterial growth by CLSI based broth microdilution method; assay type: functional
How it was run: (§1)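 Broth microdilution per CLSI. Colonies from overnight blood agar at 37 °C were grown in TSB to OD600 0.5. Compounds (6.4 mg/mL DMSO stock) were diluted serially in CAMHB (12.5 μg/mL Mg2+, 20 μg/mL Ca2+) in polypropylene plates and inoculated to a final 10^6 CFU/mL, then incubated at 37 °C under gas-permeable membrane. MIC is the lowest concentration without visible growth, from at least duplicate experiments.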

[1] = Stability of the compound in PBS assessed as drug degradation at 1 mg/ml incubated for 24 hrs in presence of 5 mM glutathione by RP-HPLC analysis; assay type: physicochemical; conditions: buffer
How it was run: (§2)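 Compound (1 mg/mL stock) was mixed 1:9 by volume with PBS glutathione stock: 5.5 μM for the low-glutathione line (7), 5.5 mM for the high-glutathione line (8). Vials were N2-flushed and held in the HPLC autosampler at RT. Samples at 0, 1, 2, 3, 4, 8, 10 and 24 h were analysed by RP-HPLC, UV 214 nm, and quantified against an external calibration curve in PBS run in duplicate.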

[2] = Stability of the compound in PBS assessed as compound remaining at 1 mg/ml incubated for 24 hrs in presence of 5 uM glutathione by RP-HPLC analysis; assay type: physicochemical; conditions: PBS with 5 uM glutathione, read-out: Stability; how it was run: as §2
Erythrocyte = assay: Hemolytic activity in sheep erythrocytes at 128 ug/ml incubated for 1 hr by absorbance based analysis; assay type: toxicity, cell-based, Ovis aries; conditions: dose 128 µg/ml
How it was run: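 Defibrinated sheep red cells were washed four times in PBS with 0.002% Tween20 and adjusted to A415 2.5–3.0. They were mixed 1:1 by volume with compound serial dilutions (128–4 μg/mL, before mixing) and shaken 1 h at 37 °C. After centrifugation, supernatant was diluted in PBS and read at 415 nm. Values were background-corrected and given as % of 0.1% Triton X-100 lysis, from triplicates.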

[3] = Cytotoxicity against human differentiated conditionally immortalized RPTEC cells assessed as reduction in cell viability incubated for 24 hrs by PrestoBlue reagent based assay; assay type: toxicity; conditions: read-out: TC50
How it was run: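 ciPTEC (OAT-1) cells were seeded at 2.0 × 10^5 cells/mL in DMEM/F-12 with 10% FCS, insulin, transferrin, selenium, hydrocortisone, EGF and tri-iodothyronine. They were differentiated 24 h at 33 °C then 6 days at 37 °C, 5% CO2. Compounds serially diluted in serum-free medium were applied for 24 h at 37 °C, then 10% PrestoBlue in HBSS was added. Fluorescence (ex 530/em 590 nm) was background-corrected and normalized to untreated cells. TC50 came from nonlinear regression with bottom fixed at 0.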

Escherichia coli = assay: Antibacterial activity against Escherichia coli ATCC 25922 assessed as inhibition of bacterial growth by CLSI based broth microdilution method; assay type: functional; how it was run: as §1
Klebsiella pneumoniae = assay: Antibacterial activity against Klebsiella pneumoniae ATCC 13883 assessed as inhibition of bacterial growth by CLSI based broth microdilution method; assay type: functional; how it was run: as §1
Pseudomonas aeruginosa = assay: Antibacterial activity against Pseudomonas aeruginosa ATCC 27853 assessed as inhibition of bacterial growth by CLSI based broth microdilution method; assay type: functional; how it was run: as §1
[4] = Toxicity index, ratio of test compound TC50 to polymyxin B TC50 for cytotoxicity against human differentiated conditionally immortalized RPTEC cells incubated for 24 hrs by PrestoBlue reagent based assay; assay type: cell-based

Which MIC (Acinetobacter baumannii) does the source give for CC(C)CCSSC[C@H](N)C(=O)N[C@H](C(=O)N[C@@H](CCN)C(=O)N[C@H]1CCNC(=O)[C@H]([C@@H](C)O)NC(=O)[C@H](CCN)NC(=O)[C@H](CCN)NC(=O)[C@H](CC(C)C)NC(=O)[C@@H](Cc2ccccc2)NC(=O)[C@H](CCN)NC1=O)[C@@H](C)O (H-C(S(3-Methylbutyl))T[Dab][Dab][Dab][dF]L[Dab][Dab]T; lactam 4-C) here?
The MIC was over 32 µg/mL.

With CCCCCCSSC[C@H](N)C(=O)N[C@H](C(=O)N[C@@H](CCN)C(=O)N[C@H]1CCNC(=O)[C@H]([C@@H](C)O)NC(=O)[C@H](CCN)NC(=O)[C@H](CCN)NC(=O)[C@H](CC(C)C)NC(=O)[C@@H](Cc2ccccc2)NC(=O)[C@H](CCN)NC1=O)[C@@H](C)O (H-C(X4)T[Dab][Dab][Dab][dF]L[Dab][Dab]T; lactam 4-C) as the compound, how does the MIC (Acinetobacter baumannii) read?
The MIC was over 32 µg/mL.

Which Stability [1] does the source give for CC(C)C[C@@H]1NC(=O)[C@@H](Cc2ccccc2)NC(=O)[C@H](CCN)NC(=O)[C@@H](NC(=O)[C@H](CCN)NC(=O)[C@@H](NC(=O)[C@H](CSSCCC2CCCCC2)NC(=O)CN)[C@@H](C)O)CCNC(=O)[C@H]([C@@H](C)O)NC(=O)[C@H](CCN)NC(=O)[C@H](CCN)NC1=O (H-GC(S(2-cyclohexylethyl))T[Dab][Dab][Dab][dF]L[Dab][Dab]T; lactam 5-C) here?
The Stability was “Unstable”.

What about the remaining at 24 h, 1 mg/ml [2] of the same compound?
Its remaining at 24 h, 1 mg/ml is 70%.

What about the Activity (Erythrocyte) of the same compound?
The Activity was “Non-Toxic”.

Which Activity (Erythrocyte) does the source give for CC(C)C[C@@H]1NC(=O)[C@@H](Cc2ccccc2)NC(=O)[C@H](CCN)NC(=O)[C@@H](NC(=O)[C@H](CCN)NC(=O)[C@@H](NC(=O)[C@H](CSSc2ccc(-c3ccccc3)cc2)NC(=O)CN)[C@@H](C)O)CCNC(=O)[C@H]([C@@H](C)O)NC(=O)[C@H](CCN)NC(=O)[C@H](CCN)NC1=O (H-GC(X6)T[Dab][Dab][Dab][dF]L[Dab][Dab]T; lactam 5-C) here?
Its Activity is “Non-Toxic”.

Which Activity (Erythrocyte) does the source give for CC(C)C[C@@H]1NC(=O)[C@@H](Cc2ccccc2)NC(=O)[C@H](CCN)NC(=O)[C@@H](NC(=O)[C@H](CCN)NC(=O)[C@@H](NC(=O)[C@@H](CSSCCC2CCCCC2)NC(=O)CN)[C@@H](C)O)CCNC(=O)[C@H]([C@@H](C)O)NC(=O)[C@H](CCN)NC(=O)[C@H](CCN)NC1=O (H-G[dC](S(2-cyclohexylethyl))T[Dab][Dab][Dab][dF]L[Dab][Dab]T; lactam 5-C) here?
The Activity was “Non-Toxic”.

For CC(C)CCCCC[C@@H](N)C(=O)N[C@H](C(=O)N[C@@H](CCN)C(=O)N[C@H]1CCNC(=O)[C@H]([C@@H](C)O)NC(=O)[C@H](CCN)NC(=O)[C@H](CCN)NC(=O)[C@H](CC(C)C)NC(=O)[C@@H](Cc2ccccc2)NC(=O)[C@H](CCN)NC1=O)[C@@H](C)O (H-[X2]T[Dab][Dab][Dab][dF]L[Dab][Dab]T; lactam 4-C), which Activity (Erythrocyte) is on record?
Its Activity is “Non-Toxic”.

And the CC50 at 24 h [3]?
The CC50 at 24 h was 82 µM.

With CC(C)C[C@@H]1NC(=O)[C@@H](Cc2ccccc2)NC(=O)[C@H](CCN)NC(=O)[C@@H](NC(=O)[C@H](CCN)NC(=O)[C@@H](NC(=O)[C@H](N)CSSCCC2CCCCC2)[C@@H](C)O)CCNC(=O)[C@H]([C@@H](C)O)NC(=O)[C@H](CCN)NC(=O)[C@H](CCN)NC1=O (H-[dC](S(2-cyclohexylethyl))T[Dab][Dab][Dab][dF]L[Dab][Dab]T; lactam 4-C) as the compound, how does the Activity (Erythrocyte) read?
Its Activity is “Non-Toxic”.

With CC(C)C[C@@H]1NC(=O)[C@@H](Cc2ccccc2)NC(=O)[C@H](CCN)NC(=O)[C@@H](NC(=O)[C@H](CCN)NC(=O)[C@@H](NC(=O)[C@H](N)CSSCc2cccc(Cl)c2)[C@@H](C)O)CCNC(=O)[C@H]([C@@H](C)O)NC(=O)[C@H](CCN)NC(=O)[C@H](CCN)NC1=O (H-[dC](S(3-Cl-benzyl))T[Dab][Dab][Dab][dF]L[Dab][Dab]T; lactam 4-C) as the compound, how does the Activity (Erythrocyte) read?
Its Activity is “Non-Toxic”.

Which results are given for CC(C)CCSSC[C@@H](N)C(=O)N[C@H](C(=O)N[C@@H](CCN)C(=O)N[C@H]1CCNC(=O)[C@H]([C@@H](C)O)NC(=O)[C@H](CCN)NC(=O)[C@H](CCN)NC(=O)[C@H](CC(C)C)NC(=O)[C@@H](Cc2ccccc2)NC(=O)[C@H](CCN)NC1=O)[C@@H](C)O (H-[dC](S(3-Methylbutyl))T[Dab][Dab][Dab][dF]L[Dab][Dab]T; lactam 4-C)?
Stability [1]: Unstable; remaining at 24 h, 1 mg/ml [2]: 70%; Activity (Erythrocyte): Non-Toxic; CC50 at 24 h [3]: 192 µM

For CC(C)CCCCSSC[C@@H](N)C(=O)N[C@H](C(=O)N[C@@H](CCN)C(=O)N[C@H]1CCNC(=O)[C@H]([C@@H](C)O)NC(=O)[C@H](CCN)NC(=O)[C@H](CCN)NC(=O)[C@H](CC(C)C)NC(=O)[C@@H](Cc2ccccc2)NC(=O)[C@H](CCN)NC1=O)[C@@H](C)O (H-[dC](X1)T[Dab][Dab][Dab][dF]L[Dab][Dab]T; lactam 4-C), which Activity (Erythrocyte) is on record?
Its Activity is “Non-Toxic”.

With CC(C)C[C@@H]1NC(=O)[C@@H](Cc2ccccc2)NC(=O)[C@H](CCN)NC(=O)[C@@H](NC(=O)[C@H](CCN)NC(=O)[C@@H](NC(=O)[C@H](N)CSSCc2ccc(Oc3ccccc3)cc2)[C@@H](C)O)CCNC(=O)[C@H]([C@@H](C)O)NC(=O)[C@H](CCN)NC(=O)[C@H](CCN)NC1=O (H-[dC](X3)T[Dab][Dab][Dab][dF]L[Dab][Dab]T; lactam 4-C) as the compound, how does the Activity (Erythrocyte) read?
The Activity was “Non-Toxic”.

With CCCCCCSSC[C@@H](N)C(=O)N[C@H](C(=O)N[C@@H](CCN)C(=O)N[C@H]1CCNC(=O)[C@H]([C@@H](C)O)NC(=O)[C@H](CCN)NC(=O)[C@H](CCN)NC(=O)[C@H](CC(C)C)NC(=O)[C@@H](Cc2ccccc2)NC(=O)[C@H](CCN)NC1=O)[C@@H](C)O (H-[dC](X4)T[Dab][Dab][Dab][dF]L[Dab][Dab]T; lactam 4-C) as the compound, how does the Activity (Erythrocyte) read?
The Activity was “Non-Toxic”.

With CC(C)C[C@@H]1NC(=O)[C@@H](Cc2ccccc2)NC(=O)[C@H](CCN)NC(=O)[C@@H](NC(=O)[C@H](CCN)NC(=O)[C@@H](NC(=O)[C@H](N)CSSCc2ccc(-c3ccccc3)cc2)[C@@H](C)O)CCNC(=O)[C@H]([C@@H](C)O)NC(=O)[C@H](CCN)NC(=O)[C@H](CCN)NC1=O (H-[dC](X5)T[Dab][Dab][Dab][dF]L[Dab][Dab]T; lactam 4-C) as the compound, how does the Activity (Erythrocyte) read?
The Activity was “Non-Toxic”.

Which MIC (Escherichia coli) does the source give for CC(C)C[C@@H]1NC(=O)[C@@H](Cc2ccccc2)NC(=O)[C@H](CCN)NC(=O)[C@@H](NC(=O)[C@H](CCN)NC(=O)[C@@H](N)[C@@H](C)O)CCNC(=O)[C@H]([C@@H](C)O)NC(=O)[C@H](CCN)NC(=O)[C@H](CCN)NC1=O [POLYMYXIN B NONAPEPTIDE] (H-T[Dab][Dab][Dab][dF]L[Dab][Dab]T; lactam 3-C) here?
The MIC was over 32 µg/mL.

What about the MIC (Klebsiella pneumoniae) of the same compound?
The MIC was over 32 µg/mL.

And the MIC (Acinetobacter baumannii)?
Its MIC is over 32 µg/mL.

And the MIC (Pseudomonas aeruginosa)?
Its MIC is over 32 µg/mL.

And the selectivity ratio at 24 h [4]?
Its selectivity ratio at 24 h is over 10.

With POLYMYXIN B [listing 1 of 2 here] as the compound, how does the Activity (Erythrocyte) read?
The Activity was “Non-Toxic”.

Which MIC (Escherichia coli) does the source give for POLYMYXIN B [listing 2 of 2 here] here?
The MIC was 1 µg/mL.

And the MIC (Klebsiella pneumoniae)?
Its MIC is 0.25 µg/mL.

What about the MIC (Acinetobacter baumannii) of the same compound?
The MIC was 0.25 µg/mL.

What about the MIC (Pseudomonas aeruginosa) of the same compound?
The MIC was 1 µg/mL.
